# Hits are enriched below; roughly 4.7% of the tested compounds scored in any of these assays.
# MrgX1 ag: agonists of human MrgX1 receptor, primary screen, HEK293 cells, Fluo-4 calcium flux | AID 588627, 2011 | Fluo-4 calcium fluorescence, agonist mode; stronger effect = higher value | 0.44% of 310,000 active | B-score at 10 µM;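 active = calcium response B-score plate-corrected fluorescence ratio at least 3 library SD, with starting fluorescence B-score inside 5 SD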
# Target sequence (Q96LB2 whole entry, looked up): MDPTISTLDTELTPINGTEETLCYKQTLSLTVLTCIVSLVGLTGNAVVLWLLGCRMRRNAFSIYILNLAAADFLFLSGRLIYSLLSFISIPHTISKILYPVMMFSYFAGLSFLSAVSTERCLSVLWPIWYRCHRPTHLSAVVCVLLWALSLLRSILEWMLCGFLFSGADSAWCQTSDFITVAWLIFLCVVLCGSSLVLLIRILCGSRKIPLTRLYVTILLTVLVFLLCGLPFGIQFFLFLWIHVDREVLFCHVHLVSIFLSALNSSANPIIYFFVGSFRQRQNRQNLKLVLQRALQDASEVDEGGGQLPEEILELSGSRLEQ
#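 times = overnight plating, then 30 min 37 °C plus 30 min room-temperature dye loading | assay system = stable human MrgX1 HEK293 cell line | input = fifteen thousand cells per well | signal = kinetic calcium dye fluorescence, Fluo-4 NW | dosing = compound delivered in addition one of three | read-out = B-scored fluorescence response ratio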
# RGS4 inh: RGS4 inhibitors, primary screen, cell-based, HEK293 M3R inducible RGS4, calcium flux | Regulator of G-protein signaling 4 (Homo sapiens), P49798 | Fluo-4 calcium flux; stronger effect = higher value; triggered by carbachol at its EC20 | B-score at 10 µM | 0.45% of 310,000 active | AID 463165, 2010;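 active = B-score, a plate-corrected calcium signal, over three deviations above library mean, with baseline fluorescence within five deviations of library mean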;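 note: RGS4 expression induced by doxycycline in cells with stable M3 receptor; B-score is computed from the integrated fluorescence ratio over baseline after carbachol; higher B-score means a larger calcium signal and so more RGS4 inhibition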
# Target sequence (P49798 whole entry, looked up): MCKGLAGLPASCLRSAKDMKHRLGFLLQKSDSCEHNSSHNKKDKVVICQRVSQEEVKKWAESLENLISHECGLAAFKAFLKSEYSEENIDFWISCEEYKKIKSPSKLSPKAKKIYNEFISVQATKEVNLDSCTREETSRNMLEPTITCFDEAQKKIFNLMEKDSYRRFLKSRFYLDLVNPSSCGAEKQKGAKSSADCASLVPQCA
# MrgX1 PAM: positive allosteric modulators of MrgX1, primary screen, HEK293 cells, Fluo-4 calcium flux; Mas-related G-protein coupled receptor member X1 (Homo sapiens), Q96LB2; FDSS; stronger effect = higher value; B-score at 10 µM; 0.63% of 310,000 active;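 active = plate-corrected calcium response at least 3 library SD above typical, normal starting fluorescence, not activating the receptor alone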;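 note: compound read alongside a low EC10 to EC30 dose of BAM8-22 agonist; peak minus trough fluorescence over baseline measured at the second addition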
# Cl transport mod: KCC2 cotransporter modulators, thallium flux, primary screen, cell-based, HEK293 KCC2, FluoZin-2 fluorescence, MLSMR. 2.2% of 190,000 active. B-score of Tl+ flux slope (higher = more flux/activation; lower = inhibition) at 10 µM. KCC2 cells, thallium flux FluoZin-2 fluorescence. Solute carrier family 12 member 5 (Homo sapiens), Q9H2X9;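 active = thallium flux slope and its plate-corrected score both differing from the plate sample mean at a set confidence after two filtering rounds, in either direction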;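 note: slope of fluorescence scaled to starting intensity during 10 to 20 s after thallium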
# MrgX1 antag: antagonists of human MrgX1 receptor, primary screen, HEK293 cells, Fluo-4 calcium flux; 1.3% of 310,000 active; BAM8-22 antagonism; stronger effect = lower value; Mas-related G-protein coupled receptor member X1 (Homo sapiens), Q96LB2; B-score at 10 µM;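 active = calcium-response B-score plate-corrected more than 3 library SD below zero, starting fluorescence within 5 deviations, no agonist response on first addition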;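 note: peak minus trough fluorescence over baseline after final BAM8-22 challenge near maximal dose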
# RGS4 pot: RGS4 potentiators or activators, primary screen, cell-based, HEK293 M3R inducible RGS4, calcium flux. carbachol calcium flux Fluo4; stronger effect = lower value. B-score at 10 µM. 0.92% of 310,000 active;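 active = B-score of the integrated calcium signal more than 4 SD below the library mean, with starting fluorescence not abnormally high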;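 note: negative B-score means reduced calcium response which marks RGS4 activation or potentiation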
#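 Also added: carbachol at ECmax as muscarinic agonist stimulus; Assay system: HEK293 cells with stable M3R and inducible RGS4; Timing: overnight RGS4 induction, 30 min dye load 37 °C, 20 min compound RT; Measured by: Fluo4-AM (2 µM) calcium-flux fluorescence, kinetic read.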
# KCC2 secondary: KCC2 modulators in sodium-free buffer, confirmation, cell-based, HEK293 KCC2, thallium flux, secondary assay. shares compounds with Cl transport mod. FluoZin2 fluorescence; stronger effect = higher value. normalised thallium flux (F/F0 slope) at 10 µM. 15% of 3,700 active. AID 1713, 2009;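 active = thallium flux slope above the same plate's solvent-only control mean plus 3 SD; inconclusive = the two replicate wells disagree; inactive = no significant difference from solvent-only control wells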
# KCC2 bumet counter: thallium flux persisting under bumetanide in KCC2 cells, confirmation, counter-screen for KCC2 modulator project, cell-based, HEK293 KCC2, FluoZin2, secondary assay 3; AID 1714, 2009; normalized thallium flux at 10 µM; HEK293-KCC2 + bumetanide/ouabain; stronger effect = higher value; shares compounds with Cl transport mod; 49% of 3,700 active;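 active = thallium entry rate above the same plate's blocked-transporter control wells by more than 3 SD; inconclusive = the two repeat wells disagree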;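 note: raw slope of fluorescence over initial fluorescence between 10 and 20 s after thallium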
# KCC2 sec2: KCC2 modulators without ouabain present, confirmation, cell-based, HEK293 KCC2, thallium flux, FluoZin2, secondary assay 2; shares compounds with Cl transport mod; thallium flux FluoZin2 fluorescence; actives lie on both sides; F/F0 rise rate, 10–20 s post-thallium; normalized thallium flux at 10 µM; 23% of 3,700 active; AID 1715, 2009;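 active = thallium flux slope more than 3 SD above or below the plate's solvent-only control mean, mostly below; inconclusive = the two repeat wells disagreed; inactive = no significant shift from solvent-only controls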;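 note: raw slope with 0.1% DMSO as baseline and bumetanide as block control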
# HEK293 Tl flux: thallium flux modulation in parental HEK cells, confirmation, counter-screen for KCC2 modulator project, cell-based, counterscreen 1; shares compounds with Cl transport mod; HEK293 parental cells, thallium flux FluoZin2, ouabain; baseline-ratio fluorescence slope, 10–20 s after thallium; thallium flux rate (normalised fluorescence) at 10 µM; 46% of 3,700 active;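 active = thallium flux rate significantly above the same plate's solvent-only control wells, beyond their mean plus 3 SD; inconclusive = the two replicate wells gave conflicting results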
# KCC2 ouabain: KCC2 inhibitors and activators, ouabain retest, confirmation, HEK-KCC2 cells | 48% of 3,700 active | raw Tl+ flux slope (below DMSO = inhibition, above = activation) at 10 µM | shares compounds with Cl transport mod | HEK293-KCC2, thallium flux FluoZin2 fluorescence; bidirectional: low = inhibitor, high = activator;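 active = thallium flux slope beyond 3 SD from same-plate DMSO control mean in most replicates, usually higher, sometimes lower; inconclusive = repeat tests gave conflicting results; inactive = no significant difference from controls in most replicates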;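 note: slope of initial-normalized fluorescence between seconds 10 and 20 after thallium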
# HEK293 Tl flux2: native HEK Tl+ uptake effects, second counter-screen – HEK cells, counterscreen 2, counter-screen for KCC2 modulator project, confirmation; AID 1718, 2009; HEK293 parental, thallium flux FluoZin-2 fluorescence slope; 33% of 3,700 active; thallium flux slope at 10 µM; shares compounds with Cl transport mod;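 active = thallium flux slope above the same plate's solvent-control mean plus 3 SD in both duplicate wells; inconclusive = duplicate wells that disagreed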;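 note: run without ouabain in cells lacking the KCC2 cotransporter; slope of fluorescence scaled to its starting value between 10 and 20 s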
# An asterisk follows results filed as active; i = inactive; ? = inconclusive; . = no result given.
SMILES,MrgX1 ag,RGS4 inh,MrgX1 PAM,Cl transport mod,MrgX1 antag,RGS4 pot,KCC2 secondary,KCC2 bumet counter,KCC2 sec2,HEK293 Tl flux,KCC2 ouabain,HEK293 Tl flux2
Cc1nonc1NC(=O)CSc1ccc(-c2ccccc2)nn1,i,i,i,-8*,i,i,0.0075,0.0053,0.022*,0.0066,?,0.01
CCc1ccccc1NC(=O)c1cccc(NC(=O)/C=C/c2ccco2)c1,i,i,i,-1.4,i,i,.,.,.,.,.,.
Cc1cc(C)c(NC(=O)Cn2nnc(C(=O)Nc3ccc(F)cc3F)c2N)c(C)c1,i,i,i,.,i,i,.,.,.,.,.,.
Cc1ccc(CNC(=O)COc2ccc(S(=O)(=O)N3CCCC3)cc2)cc1,i,i,i,.,i,i,.,.,.,.,.,.
O=C(NCCOc1ccccc1F)C1CCC(=O)N(CCc2cccc(F)c2)C1 (configuration not stated),i,i,i,.,i,i,.,.,.,.,.,.
CN=c1scc(-c2ccccc2F)n1/N=C(\C)c1cccnc1,i,i,i,-3.9*,i,i,0.007,0.0048,?,0.0077,?,0.011
CC(C)Oc1ccccc1OCCCOc1cccc2cccnc12,i,i,i,-3.8*,i,i,0.0071,0.0049,?,0.0064,0.017*,0.01
O=C(Oc1ccccc1C(=S)N1CCOCC1)c1cccc([N+](=O)[O-])c1,i,i,i,.,i,i,.,.,.,.,.,.
CCC(Sc1nc(C)cc(=O)[nH]1)C(=O)Nc1sc2c(c1C#N)CCCC2 (configuration not stated),i,i,i,.,i,i,0.0061,0.0045,0.026*,0.0065,0.017,0.0098
Cc1ccc(-n2nnnc2SCC(=O)Nc2ccc(N3CCN(C)CC3)cc2)c(C)c1,i,i,i,.,i,i,.,.,.,.,.,.
O=C(/C=C\Nc1ccc2c(c1)OCO2)c1ccc(Cl)s1,i,i,i,-0.028,i,i,.,.,.,.,.,.
Cn1ccnc1SCC(=O)NC1(C#N)CCCCC1,i,i,i,.,i,i,.,.,.,.,.,.
COc1cccc(CNc2nc(-c3cccnc3)nc3ccccc23)c1,i,i,i,-0.56,i,i,.,.,.,.,.,.
Oc1[nH]c2ccccc2c1/C=N/c1nccs1,i,i,i,15*,i,i,0.013*,0.023*,0.035,?,?,?
CCc1ccc(-c2nc(CS(=O)CC(=O)NCc3cccnc3)c(C)o2)cc1 (configuration not stated),i,i,i,4.4*,i,i,0.0052,0.0048,?,0.0076,?,0.011
CN(CCCn1c(=S)[nH]c2ncccc2c1=O)Cc1ccccc1,i,i,i,15*,i,i,?,0.057*,0.036,0.022*,0.057*,0.014*
Cc1cc(OC(C)C(N)=O)nc(-c2ccccc2)n1 (configuration not stated),i,i,i,0.093,i,i,.,.,.,.,.,.
COC(=O)NCCOc1nc(N(C)C)nc(N(C)C)n1,i,i,i,0.18,i,i,.,.,.,.,.,.
CC(C)C(=O)N/N=C/c1ccc(OCc2ccccc2)cc1,i,i,i,-4.7*,i,i,0.0072,0.0051,0.03,0.0073,?,0.01
c1ccc(-c2ccc(OCCCNC3CCCC3)cc2)cc1,i,i,i,0.025,i,i,.,.,.,.,.,.
O=C(CCc1c[nH]c2ccccc12)OCc1cccc([N+](=O)[O-])c1,i,i,i,.,i,i,.,.,.,.,.,.
Cc1ccc(O)c(C2=NNC(c3ccc(Cl)cc3)C2)c1 (configuration not stated),i,i,i,8.6*,i,i,0.0094,0.016*,0.033,0.013*,0.027,?
CC(=O)N1CCN(c2ccc(NS(=O)(=O)c3ccc(C)cc3)cc2)CC1,i,i,i,.,i,i,.,.,.,.,.,.
Cc1ccccc1OCC(=O)NNC(=O)CCN1C(=O)c2ccccc2C1=O,i,i,i,-3.9*,i,i,0.0068,0.0056,0.023*,0.0078,?,0.011
